Activity calls are given as the source filed them. How the calls were made is not given here.
How the values were obtained:
[1] = target: T1, Tyrosyl-DNA phosphodiesterase 2 (Homo sapiens, UniProt O95551); assay: Inhibition of recombinant human TDP2 using TY18 (alpha-[32P]-cordycepin-3'-labeled) as substrate after 15 mins by PAGE analysis
T1 sequence (O95551 whole entry): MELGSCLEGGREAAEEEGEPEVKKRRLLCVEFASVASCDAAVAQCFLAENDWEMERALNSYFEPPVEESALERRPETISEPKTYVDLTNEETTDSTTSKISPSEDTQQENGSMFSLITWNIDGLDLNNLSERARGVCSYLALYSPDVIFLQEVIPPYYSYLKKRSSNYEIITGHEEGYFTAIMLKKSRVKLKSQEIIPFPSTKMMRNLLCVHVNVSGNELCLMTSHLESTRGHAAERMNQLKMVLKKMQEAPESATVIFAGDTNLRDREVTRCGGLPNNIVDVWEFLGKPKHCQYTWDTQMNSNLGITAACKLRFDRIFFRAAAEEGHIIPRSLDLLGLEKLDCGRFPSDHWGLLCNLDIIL
Method in brief: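 32P-cordycepin-3'-labeled TY18 substrate at 1 nM with 25 pM recombinant human TDP2, 15 min at room temperature. Buffer: 50 mM Tris-HCl pH 7.5, 80 mM KCl, 5 mM MgCl2, 0.1 mM EDTA, 1 mM DTT, 40 μg/mL BSA, 0.01% Tween 20. Six or eight three-fold dilutions up to 111 μM. Gel densitometry; IC50 is mean ± SD of ≥3 independent experiments. Positive control: SV-163.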

[2] = target: Tyrosyl-DNA phosphodiesterase 1 (Homo sapiens, UniProt Q9NUW8); assay: Inhibition of recombinant TDP1 (unknown origin) at 111 uM using 5'-[32P]-labeled N14Y as substrate after 15 mins by PAGE analysis
Chain of Tyrosyl-DNA phosphodiesterase 1 (Q9NUW8 whole entry): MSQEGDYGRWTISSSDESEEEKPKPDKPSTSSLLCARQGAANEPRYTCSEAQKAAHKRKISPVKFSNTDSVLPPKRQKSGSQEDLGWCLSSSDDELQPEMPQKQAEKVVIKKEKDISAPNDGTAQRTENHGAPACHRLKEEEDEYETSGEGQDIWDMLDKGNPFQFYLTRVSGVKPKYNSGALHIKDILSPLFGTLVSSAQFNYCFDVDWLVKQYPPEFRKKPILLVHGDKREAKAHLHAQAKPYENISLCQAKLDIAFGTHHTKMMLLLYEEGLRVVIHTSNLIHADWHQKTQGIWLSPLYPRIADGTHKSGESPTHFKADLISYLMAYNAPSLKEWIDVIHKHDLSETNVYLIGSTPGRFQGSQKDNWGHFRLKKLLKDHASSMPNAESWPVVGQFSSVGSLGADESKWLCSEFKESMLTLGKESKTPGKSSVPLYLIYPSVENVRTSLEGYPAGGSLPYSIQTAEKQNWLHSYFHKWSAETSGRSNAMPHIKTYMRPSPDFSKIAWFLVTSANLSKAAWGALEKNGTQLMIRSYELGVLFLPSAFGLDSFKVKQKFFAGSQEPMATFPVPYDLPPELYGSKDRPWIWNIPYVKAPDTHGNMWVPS
Method in brief: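 5'-32P-labeled N14Y (3'-phosphotyrosyl single-stranded oligo) at 1 nM with 10 pM recombinant TDP1, 15 min at room temperature. Three-fold dilutions up to 111 μM. Gels scanned and quantified by densitometry. Positive control: AM-8-3.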

[3] = target: T1, Tyrosyl-DNA phosphodiesterase 2; assay: Inhibition of human TDP2 expressed in TDP2 deficient chicken DT40 whole cell extracts using TY19 DNA as substrate after 15 mins by PAGE analysis
Method in brief: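 Extract from 1×10^7 TDP2-knockout DT40 cells complemented with human TDP2, lysed 15 min on ice, spun at 12000 g for 10 min, stored at -80 °C. TY19 substrate at 1 nM with 5 μg/mL extract, ±inhibitor, 15 min at room temperature in LMP2 buffer. Gel densitometry. IC50 is mean ± SD of ≥3 independent experiments.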

Row | SMILES | IC50 [1] | inhibition [2] | IC50 [3]
1 | CCOC(=O)c1c2c(n(C)c1C)C(=O)c1ncccc1C2=O | > 111 µM | inactive | –
2 | Cc1oc2c(c1C(=O)Oc1cccc(-c3cn(CCC(=O)O)nn3)c1)C(=O)c1ncccc1C2=O [listing 1 of 3 here] | 22 µM | – | 13 µM
3 | Cc1oc2c(c1C(=O)Oc1cccc(-c3cn(CCC(=O)O)nn3)c1)C(=O)c1ncccc1C2=O [listing 2 of 3 here] | 50 µM | – | 28 µM
4 | C#CCCOC(=O)c1c(C)oc2c1C(=O)c1ncccc1C2=O | 22 µM | inactive | 15 µM
5 | Cc1oc2c(c1C(=O)Oc1ccccc1NC(=O)OC(C)(C)C)C(=O)c1ncccc1C2=O | 36 µM | inactive | –
6 | COC(=O)[C@H](Cc1ccc(OC(=O)c2c(C)oc3c2C(=O)c2ncccc2C3=O)cc1)NC(C)=O | 23 µM | inactive | 17 µM
7 | Cc1oc2c(c1C(=O)Oc1ccc3ccccc3c1)C(=O)c1ncccc1C2=O | > 111 µM | inactive | –
8 | Cc1oc2c(c1C(=O)Oc1cccc(N)c1)C(=O)c1ncccc1C2=O | 16 µM | inactive | 12 µM
9 | Cc1oc2c(c1C(=O)OCC(O)CO)C(=O)c1ncccc1C2=O (centres undefined) | 20 µM | inactive | 11 µM
10 | CCOC(=O)c1c(C)oc2c1C(=O)c1cccnc1C2=O | 43 µM | inactive | 54 µM
11 | CCNC(=O)c1c(C)oc2c1C(=O)c1ncccc1C2=O | > 111 µM | inactive | –
12 | Cc1oc2c(c1C(=O)OCCC[n+]1ccccc1)C(=O)c1ncccc1C2=O | 32 µM | inactive | 24 µM
13 | Cc1oc2c(c1C(=O)Oc1ccc3c(c1)OCO3)C(=O)c1ncccc1C2=O | > 111 µM | inactive | > 111 µM
14 | Cc1oc2c(c1C(=O)OCCC#N)C(=O)c1ncccc1C2=O | 14 µM | inactive | 13 µM
15 | Cc1oc2c(c1C(=O)Nc1ccccc1)C(=O)c1ncccc1C2=O | > 111 µM | inactive | –
16 | CC(=O)c1c(C)oc2c1C(=O)c1cccnc1C2=O | > 111 µM | inactive | –
17 | Cc1oc2c(c1C(=O)OCCc1ccccc1)C(=O)c1ncccc1C2=O | 53 µM | inactive | 24 µM
18 | Cc1oc2c(c1C(=O)Oc1ccc(S(C)(=O)=O)cc1)C(=O)c1ncccc1C2=O | 14 µM | inactive | 16 µM
19 | COc1ccc(NC(=O)c2c(C)oc3c2C(=O)c2ncccc2C3=O)cc1 | > 111 µM | inactive | –
20 | Cc1oc2c(c1-c1nc3ccccc3o1)C(=O)c1ncccc1C2=O | > 111 µM | inactive | –
21 | Cc1oc2c(c1C(=O)Oc1cccnc1)C(=O)c1ncccc1C2=O | 8.8 µM | inactive | 7.7 µM
22 | Cc1oc2c(c1C(=O)Oc1ccccc1Cl)C(=O)c1ncccc1C2=O | 10 µM | inactive | 14 µM
23 | Cc1oc2c(c1C(=O)Oc1cccc(C#N)c1)C(=O)c1ncccc1C2=O | 12 µM | inactive | 10 µM
24 | Cc1oc2c(c1C(=O)OC[C@H](O)CO)C(=O)c1ncccc1C2=O | 50 µM | inactive | 15 µM
25 | Cc1oc2c(c1C(=O)OCCCCCO)C(=O)c1ncccc1C2=O | 45 µM | inactive | 19 µM
26 | Cc1oc2c(c1C(=O)OCC(=O)O)C(=O)c1ncccc1C2=O | 51 µM | inactive | 37 µM
27 | Cc1oc2c(c1C(=O)Oc1ccc(Cl)cc1)C(=O)c1ncccc1C2=O | 11 µM | inactive | 7.5 µM

Row | SMILES | IC50 [1] | inhibition [2] | IC50 [3]
28 | CCOC(=O)c1n[nH]c2c1C(=O)c1ncccc1C2=O | > 111 µM | inactive | –
29 | Cc1oc2c(c1C(=O)Oc1cccc(-c3cn(CCCO)nn3)c1)C(=O)c1ncccc1C2=O | 8.1 µM | inactive | 8.3 µM
30 | Cc1oc2c(c1C(=O)Oc1cccc(Cl)c1)C(=O)c1ncccc1C2=O | 14 µM | inactive | 11 µM
31 | Cc1oc2c(c1C(=O)Nc1ccccc1O)C(=O)c1ncccc1C2=O | > 111 µM | inactive | –
32 | Cc1oc2c(c1C(=O)Oc1ccc(N)cc1)C(=O)c1ncccc1C2=O | 19 µM | inactive | –
33 | CCNC(=O)c1c(C)oc2c1C(=O)c1cccnc1C2=O | > 111 µM | inactive | –
34 | Cc1oc2c(c1C(=O)OCCCCO)C(=O)c1ncccc1C2=O | 26 µM | inactive | 12 µM
35 | COP(=O)(OC)Oc1ccc(OC(=O)c2c(C)oc3c2C(=O)c2ncccc2C3=O)cc1 | 31 µM | inactive | –
36 | Cc1oc2c(c1C(=O)OCCc1cn(CCCO)nn1)C(=O)c1ncccc1C2=O | 66 µM | inactive | 72 µM
37 | C=CC(=O)Nc1ccc(OC(=O)c2c(C)oc3c2C(=O)c2ncccc2C3=O)cc1 | 68 µM | inactive | –
38 | COC(=O)c1c(C)oc2c1C(=O)c1ncccc1C2=O | 26 µM | inactive | 12 µM
39 | Cc1oc2c(c1C(=O)Oc1ccccc1O)C(=O)c1cccnc1C2=O | 29 µM | inactive | 39 µM
40 | COP(=O)(OC)c1c(C)oc2c1C(=O)c1cccnc1C2=O | 99 µM | inactive | –
41 | Cc1oc2c(c1C(=O)OCCOCCO)C(=O)c1ncccc1C2=O | 22 µM | inactive | 13 µM
42 | Cc1oc2c(c1C(=O)Nc1cccc(Cl)c1)C(=O)c1ncccc1C2=O | > 111 µM | inactive | –
43 | C=CC(=O)Nc1cccc(OC(=O)c2c(C)oc3c2C(=O)c2ncccc2C3=O)c1 | 71 µM | inactive | –
44 | CCOC(=O)c1n[nH]c2c1C(=O)c1cccnc1C2=O | > 111 µM | inactive | –
45 | Cc1oc2c(c1C(=O)Oc1cccc(NC(=O)OC(C)(C)C)c1)C(=O)c1ncccc1C2=O | 31 µM | inactive | –
46 | Cc1oc2c(c1C(=O)Oc1ccc(NC(=O)OC(C)(C)C)cc1)C(=O)c1ncccc1C2=O | 88 µM | inactive | –
47 | CCOC(=O)c1c(C)[nH]c2c1C(=O)c1cccnc1C2=O | > 111 µM | inactive | –
48 | Cc1oc2c(c1C(=O)Nc1cccc(Cl)c1)C(=O)c1cccnc1C2=O | > 111 µM | inactive | –
49 | Cc1oc2c(c1C(=O)Oc1ccc(OCCCN3CCOCC3)cc1)C(=O)c1ncccc1C2=O | 51 µM | inactive | –
50 | Cc1oc2c(c1C(=O)Oc1cccc(-c3cn(CCC(=O)O)nn3)c1)C(=O)c1ncccc1C2=O [listing 3 of 3 here] | – | inactive | –
51 | Cc1cnc2c(c1)C(=O)c1occ(C)c1C2=O | > 111 µM | inactive | –
52 | Cc1oc2c(c1C(=O)Oc1ccc(C(=O)c3ccccc3)cc1)C(=O)c1ncccc1C2=O | > 111 µM | inactive | –
53 | COP(=O)(OC)c1c(C)oc2c1C(=O)c1ncccc1C2=O | > 111 µM | inactive | –

— ChEMBL document CHEMBL4152221, “Synthesis and structure-activity relationship of furoquinolinediones as inhibitors of Tyrosyl-DNA phosphodiesterase 2 (TDP2)” (Eur J Med Chem, 2018)
